How the values were obtained:
HT-29 = experiment: Cytotoxicity against human HT-29 cells after 72 hrs by MTT assay; assay type: functional; settings: HT-29, 72 h; for CC50: read-out: LC50 (the source's name)
Summary of the method: (§1)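 MTT read-out after 72 h exposure at 37 °C in humidified 5% CO2, with five concentrations between 0.01 and 100. GI50 is 50% growth reduction versus untreated controls, TGI is complete growth inhibition, and LC50 is the concentration killing 50% of cells. Minimum three independent experiments.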

[1] = Cytotoxicity against human 184B5 cells after 72 hrs by MTT assay; assay type: cell-based; settings: for GI50 at 72 h: 184B5 cells; for LC50 / TGI: 184b5, 72 h; summary of the method: as §1
MCF7 = experiment: Cytotoxicity against human MCF7 cells after 72 hrs by MTT assay; assay type: functional; settings: MCF7, 72 h; summary of the method: as §1
[2] = Cytotoxicity against human BEAS2B cells after 72 hrs by MTT assay; assay type: cell-based, BEAS-2B; settings: for GI50 at 72 h: BEAS2B cells; for LC50 / TGI: beas-2b, 72 h; summary of the method: as §1
CCRF-CEM = experiment: Cytotoxicity against human CCRF-CEM cells after 72 hrs by MTT assay; assay type: functional; settings: for CC50: read-out: LC50 (the source's name); summary of the method: as §1
[3] = Cytotoxicity against human HTB-54 cells after 72 hrs by MTT assay; assay type: functional; settings: HTB-54, 72 h; for CC50: read-out: LC50 (the source's name); summary of the method: as §1

SMILES | GI50 (HT-29) [µM] | TGI (HT-29) [µM] | CC50 (HT-29) [µM] | GI50 at 72 h [1] [µM] | LC50 [1] [µM] | TGI [1] [µM] | GI50 (MCF7) [µM] | LC50 (MCF7) [µM] | TGI (MCF7) [µM] | GI50 at 72 h [2] [µM] | LC50 [2] [µM] | TGI [2] [µM] | GI50 (CCRF-CEM) [µM] | TGI (CCRF-CEM) [µM] | CC50 (CCRF-CEM) [µM] | GI50 [3] [µM] | TGI [3] [µM] | CC50 [3] [µM]
CSc1nc(NCCCc2ccccc2)c2ccccc2n1 | 19.6 | 89.5 | > 100 | 6.77 | > 100 | > 100 | 77.2 | > 100 | > 100 | 73.4 | > 100 | > 100 | 39.5 | 87.8 | > 100 | 50.6 | > 100 | > 100
CCCCC[Se]c1nc(N)c2ccccc2n1 | 40.3 | > 100 | > 100 | 15.3 | 71.85 | 43.6 | 28.6 | 90.4 | 59.5 | 52.2 | > 100 | > 100 | 34.8 | 68 | > 100 | 34.6 | 84 | > 100
[Se]=C=NCc1ccccc1 [BENZYLISOSELENOCYANATE] | 21 | 44.5 | 68.1 | 15.5 | 74.86 | 45.15 | 27.9 | 95.5 | 61.7 | 4.1 | 69.59 | 32.75 | 28.7 | 57.7 | 86.7 | 5.98 | 33.4 | 66.1
Sc1nc(NCc2ccccc2)c2ccccc2n1 | 10.1 | 63.5 | > 100 | 49.6 | > 100 | > 100 | 27.2 | > 100 | > 100 | 66.3 | > 100 | > 100 | 82.4 | > 100 | > 100 | 15.2 | > 100 | > 100
CSc1ccc(CNc2nc(SC)nc3ccccc23)cc1 | 34.7 | > 100 | > 100 | 22 | > 100 | > 100 | 47.3 | > 100 | > 100 | 22.7 | 95.93 | 59.11 | > 100 | > 100 | > 100 | 7.22 | 44.5 | 89.1
[SeH]c1nc(NCc2ccccc2)c2ccccc2n1 | 62.2 | > 100 | > 100 | 20.8 | > 100 | 63.63 | > 100 | > 100 | > 100 | 3.54 | > 100 | > 100 | > 100 | > 100 | > 100 | 31.2 | > 100 | > 100
CCCCC[Se]c1nc(NCc2ccc(SC)cc2)c2ccccc2n1 | 83.6 | > 100 | > 100 | 57.4 | > 100 | > 100 | 34.7 | 95.3 | 65 | 34.7 | > 100 | 88.21 | 35 | 83.9 | > 100 | 40.4 | 81.3 | > 100
Nc1nc([SeH])nc2ccccc12 | 52.2 | > 100 | > 100 | 0.69 | 80.37 | 36.65 | 0.15 | > 100 | > 100 | 0.08 | > 100 | > 100 | 25.7 | 52.4 | 79.1 | 0.04 | 3.63 | > 100
CCCCC[Se]c1nc(N)c2cccnc2n1 | 5.91 | 20 | 62.1 | 10.3 | 70.14 | 40.23 | 22.7 | 85 | 53.8 | 16.3 | 73.48 | 44.89 | 12.9 | 42.8 | 72.6 | 8.78 | 51 | 98.5
CSc1ccc(CNc2nc([Se]C)nc3ccccc23)cc1 | 72.7 | > 100 | > 100 | 37.1 | > 100 | > 100 | 54.1 | > 100 | > 100 | 35.9 | > 100 | 78.54 | 48.7 | 86.9 | > 100 | 37.9 | 72.4 | > 100
CSc1nc(NCc2ccccc2)c2cccnc2n1 | 87.1 | > 100 | > 100 | 49 | > 100 | > 100 | 39.4 | > 100 | > 100 | 25.9 | 97.51 | 61.7 | 56.3 | 98.5 | > 100 | 5.08 | 51.6 | > 100
CSc1nc(NCCCCCO)c2ccccc2n1 | > 100 | > 100 | > 100 | 49.9 | > 100 | > 100 | 62 | > 100 | > 100 | 39.3 | > 100 | 99.35 | > 100 | > 100 | > 100 | 31.4 | 71.4 | > 100
C[Se]c1nc(NCc2ccccc2)c2ccccc2n1 | 42.8 | 81 | > 100 | 3.72 | 73.66 | 12.41 | 15.8 | > 100 | 67 | 0.57 | 78.3 | 36.96 | 39.8 | 61.6 | 83.5 | 74.6 | > 100 | > 100
C[Se]c1nc(N)c2cccnc2n1 | 44.1 | 77.3 | > 100 | 45.5 | > 100 | 87.15 | 43 | > 100 | > 100 | 39.7 | > 100 | 90.81 | 68.4 | > 100 | > 100 | 78.2 | > 100 | > 100
